Assay results published in ChEMBL document CHEMBL4368925, “Design, synthesis, and screening of novel ursolic acid derivatives as potential anti-cancer agents that target the HIF-1α pathway” (Bioorg Med Chem Lett, 2019).

The molecules below were run on Hep 3B2 (assay: Cytotoxicity against human Hep3B cells assessed as reduction in cell viability after 24 hrs in normoxic condition by MTT assay).
Format: cell-based
Summary of the method: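 Hep3B viability by MTT assay after 24 h compound treatment under normoxia; table values are means, n=3.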

First: C[C@H]1[C@H](C)CC[C@]2(C(=O)O)CC[C@]3(C)C(=CC[C@@H]4[C@@]5(C)CC(=C\c6cccc(Cl)c6)/C(=N\NC(=N)N)C(C)(C)[C@@H]5CC[C@]43C)[C@H]12
Second: C[C@H]1[C@H](C)CC[C@]2(C(=O)O)CC[C@]3(C)C(=CC[C@@H]4[C@@]5(C)CC(=C\c6cccc(F)c6)/C(=N\NC(=N)N)C(C)(C)[C@@H]5CC[C@]43C)[C@H]12
The IC50 of the first is higher: > 100 µM for the first, 10.5 µM for the second.

`C[C@H]1[C@H](C)CC[C@]2(C(=O)O)CC[C@]3(C)C(=CC[C@@H]4[C@@]5(C)CC(=C\c6ccccc6Br)/C(=N\NC(=N)N)C(C)(C)[C@@H]5CC[C@]43C)[C@H]12` and `C[C@H]1[C@H](C)CC[C@]2(C(=O)O)CC[C@]3(C)C(=CC[C@@H]4[C@@]5(C)CC(=C\c6ccccc6Cl)/C(=N\NC(=N)N)C(C)(C)[C@@H]5CC[C@]43C)[C@H]12` cannot be ordered by IC50: > 100 µM for the first, > 100 µM for the second.

First: CCCCCOC(=O)[C@]12CC[C@@H](C)[C@H](C)[C@H]1C1=CC[C@@H]3[C@@]4(C)CC/C(=N\NC(=N)N)C(C)(C)[C@@H]4CC[C@@]3(C)[C@]1(C)CC2
Second: CCOC(=O)[C@]12CC[C@@H](C)[C@H](C)[C@H]1C1=CC[C@@H]3[C@@]4(C)CC/C(=N\NC(=N)N)C(C)(C)[C@@H]4CC[C@@]3(C)[C@]1(C)CC2
The IC50 of the first is 3.7-fold higher: 22 µM for the first, 6 µM for the second.

`C[C@H]1[C@H](C)CC[C@]2(C(=O)O)CC[C@]3(C)C(=CC[C@@H]4[C@@]5(C)CC(=C\c6cccs6)/C(=N\NC(=N)N)C(C)(C)[C@@H]5CC[C@]43C)[C@H]12` and `C[C@H]1[C@H](C)CC[C@]2(C(=O)O)CC[C@]3(C)C(=CC[C@@H]4[C@@]5(C)CC(=C\c6ccco6)/C(=N\NC(=N)N)C(C)(C)[C@@H]5CC[C@]43C)[C@H]12` cannot be ordered by IC50: > 100 µM for the first, > 100 µM for the second.

Going from `C[C@H]1[C@H](C)CC[C@]2(C(=O)O)CC[C@]3(C)C(=CC[C@@H]4[C@@]5(C)CC/C(=N\NC(N)=O)C(C)(C)[C@@H]5CC[C@]43C)[C@H]12` to `C[C@H]1[C@H](C)CC[C@]2(C(=O)O)CC[C@]3(C)C(=CC[C@@H]4[C@@]5(C)CC/C(=N\NC(N)=S)C(C)(C)[C@@H]5CC[C@]43C)[C@H]12`, the IC50 rises from 69.8 µM to > 100 µM. The first is the more potent here.

`C[C@H]1[C@H](C)CC[C@]2(C(=O)O)CC[C@]3(C)C(=CC[C@@H]4[C@@]5(C)CC(=C\c6ccc(Cl)cc6Cl)/C(=N\NC(=N)N)C(C)(C)[C@@H]5CC[C@]43C)[C@H]12` and `C[C@H]1[C@H](C)CC[C@]2(C(=O)O)CC[C@]3(C)C(=CC[C@@H]4[C@@]5(C)CC(=C\c6c(Cl)cccc6Cl)/C(=N\NC(=N)N)C(C)(C)[C@@H]5CC[C@]43C)[C@H]12` cannot be ordered by IC50: > 100 µM for the first, > 100 µM for the second.

`COC(=O)[C@]12CC[C@@H](C)[C@H](C)[C@H]1C1=CC[C@@H]3[C@@]4(C)CC/C(=N\NC(=N)N)C(C)(C)[C@@H]4CC[C@@]3(C)[C@]1(C)CC2` and `C[C@H]1[C@H](C)CC[C@]2(C(=O)O)CC[C@]3(C)C(=CC[C@@H]4[C@@]5(C)CC/C(=N\NC(=N)N)C(C)(C)[C@@H]5CC[C@]43C)[C@H]12` cannot be ordered by IC50: > 100 µM for the first, > 100 µM for the second.

`C[C@H]1[C@H](C)CC[C@]2(C(=O)O)CC[C@]3(C)C(=CC[C@@H]4[C@@]5(C)CC(=C\c6ccc([N+](=O)[O-])cc6)/C(=N\NC(=N)N)C(C)(C)[C@@H]5CC[C@]43C)[C@H]12` and `Cc1ccc(/C=C2\C[C@]3(C)[C@H]4CC=C5[C@@H]6[C@@H](C)[C@H](C)CC[C@]6(C(=O)O)CC[C@@]5(C)[C@]4(C)CC[C@H]3C(C)(C)\C2=N\NC(=N)N)cc1` cannot be ordered by IC50: > 100 µM for the first, > 100 µM for the second.

Going from `C[C@H]1[C@H](C)CC[C@]2(C(=O)OCc3ccc(Cl)cc3Cl)CC[C@]3(C)C(=CC[C@@H]4[C@@]5(C)CC/C(=N\NC(=N)N)C(C)(C)[C@@H]5CC[C@]43C)[C@H]12` to `C[C@H]1[C@H](C)CC[C@]2(C(=O)OCc3c(Cl)cccc3Cl)CC[C@]3(C)C(=CC[C@@H]4[C@@]5(C)CC/C(=N\NC(=N)N)C(C)(C)[C@@H]5CC[C@]43C)[C@H]12`, the IC50 falls from > 100 µM to 22.3 µM. The second is the more potent here.

Going from `C[C@H]1[C@H](C)CC[C@]2(C(=O)O)CC[C@]3(C)C(=CC[C@@H]4[C@@]5(C)CC[C@H](O)C(C)(C)[C@@H]5CC[C@]43C)[C@H]12` [URSOLIC ACID] to `C[C@H]1[C@H](C)CC[C@]2(C(=O)O)CC[C@]3(C)C(=CC[C@@H]4[C@@]5(C)CC(=C\c6ccccc6F)/C(=N\NC(=N)N)C(C)(C)[C@@H]5CC[C@]43C)[C@H]12`, the IC50 rises from 23.8 µM to > 100 µM.

`C[C@H]1[C@H](C)CC[C@]2(C(=O)O)CC[C@]3(C)C(=CC[C@@H]4[C@@]5(C)CC(=C\c6cccc7ccccc67)/C(=N\NC(=N)N)C(C)(C)[C@@H]5CC[C@]43C)[C@H]12` and `C[C@H]1[C@H](C)CC[C@]2(C(=O)O)CC[C@]3(C)C(=CC[C@@H]4[C@@]5(C)CC(=C\c6ccccc6)/C(=N\NC(=N)N)C(C)(C)[C@@H]5CC[C@]43C)[C@H]12` cannot be ordered by IC50: > 100 µM for the first, > 100 µM for the second.

`C[C@H]1[C@H](C)CC[C@]2(C(=O)OCc3ccc(F)cc3)CC[C@]3(C)C(=CC[C@@H]4[C@@]5(C)CC/C(=N\NC(=N)N)C(C)(C)[C@@H]5CC[C@]43C)[C@H]12` and `Cc1ccc(COC(=O)[C@]23CC[C@@H](C)[C@H](C)[C@H]2C2=CC[C@@H]4[C@@]5(C)CC/C(=N\NC(=N)N)C(C)(C)[C@@H]5CC[C@@]4(C)[C@]2(C)CC3)cc1` are within 1.5-fold of each other in IC50: 12.9 µM for the first, 18 µM for the second.

`C[C@H]1[C@H](C)CC[C@]2(C(=O)O)CC[C@]3(C)C(=CC[C@@H]4[C@@]5(C)CC(=C\c6cccc(Br)c6)/C(=N\NC(=N)N)C(C)(C)[C@@H]5CC[C@]43C)[C@H]12` and `C[C@H]1[C@H](C)CC[C@]2(C(=O)O)CC[C@]3(C)C(=CC[C@@H]4[C@@]5(C)CC(=C\c6ccc(F)cc6)/C(=N\NC(=N)N)C(C)(C)[C@@H]5CC[C@]43C)[C@H]12` cannot be ordered by IC50: > 100 µM for the first, > 100 µM for the second.

`C[C@H]1[C@H](C)CC[C@]2(C(=O)OCc3cccc(Cl)c3)CC[C@]3(C)C(=CC[C@@H]4[C@@]5(C)CC/C(=N\NC(=N)N)C(C)(C)[C@@H]5CC[C@]43C)[C@H]12` and `C[C@H]1[C@H](C)CC[C@]2(C(=O)OCc3ccc(Cl)cc3)CC[C@]3(C)C(=CC[C@@H]4[C@@]5(C)CC/C(=N\NC(=N)N)C(C)(C)[C@@H]5CC[C@]43C)[C@H]12` are within 1.5-fold of each other in IC50: 34.1 µM for the first, 32.1 µM for the second.
